Only some compounds are listed: those with a hit (about 6.4% of all), similar ones and a draw of the others.
H69AR growth 86K: growth inhibitors of human H69AR lung tumor cells; viability, % at 10 µM; AID 598; actives 6% (n = 85,000); H69AR lung tumor viability, ATP luminescence, 72 h; active compounds read low;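 active = viability at or below 40%; inactive = viability above 40%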;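 note: multidrug resistant small cell line overexpressing MRP-1 efflux transporter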
Jurkat viability: cytotoxicity toward Jurkat cells; inhibition, % at 4 µM; Jurkat E6.1 viability, ATP luminescence, 48 h; actives 1.2% (n = 56,000);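 active = inhibition above the mean inhibition of all tested compounds plus 3 SD, cut at about 28% in these data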
Lung fibro prol: blocks proliferation of human lung fibroblasts; viability, % at 10 µM; actives 1.1% (n = 85,000); LL 47 human lung fibroblast viability, ATP luminescence; active compounds read low;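 active = viability at or below 50% in the single dose screen; inactive = viability above 50%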;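 note: compound exposure lasted 72 h before the ATP readout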
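Test system: LL 47 human lung fibroblasts / Quantity: 1,150 cells in each well / Medium: IMEM growth medium with 15% fetal bovine serum / Incubation: 72 h compound exposure at 37 °C after overnight plating / Detection: CellTiter-Glo luminescence measuring cellular ATP / Read-out: % viability versus median cells-only luminescence / Benchmarks: cell-only wells, no compound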
Ecoli tolC: E. coli tolC mutant growth inhibition; growth inhibition, % at 10 µM (by protocol); actives 2.2% (n = 65,000); E. coli BW25113 tolC mutant growth, OD615;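 active = growth inhibition at or above a cutoff equal to the mean over every tested compound plus 3 SD, cut at about 60% in these data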;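 note: growth measured after 20 h incubation at 37 °C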
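Material: E. coli BW25113 ΔtolC::kan, tolC deletion mutant strain. Measure: percent growth inhibition. Schedule: 37 °C, 20 h exposure. Doses: single-point testing at 10 µM. Signal: A615 absorbance measurement. Buffer or medium: kanamycin-containing LB broth (50 µg/mL).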
Ecoli WT expand: E. coli BW25113 growth inhibition, expanded screen; OD600 absorbance; growth inhibition, % at 100 µM; actives 0.15% (n = 98,000);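 active = growth inhibition above about 50% at one test dose, limit read from the data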;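 note: growth measured after 20 h incubation at 37 °C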
HUVEC prolif 384: blocks proliferation of human endothelial cells; HUVEC proliferation, CellTiter-Glo luminescence, 72 h; active compounds read low; viability, % at 10 µM (by protocol); actives 1.1% (n = 86,000);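 active = viability at or below 30%; inactive = viability above 30%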
Numbers stand for hits; . = inactive; / = not tested or not shown.

SMILES	H69AR growth 86K	Jurkat viability	Lung fibro prol	Ecoli tolC	Ecoli WT expand	HUVEC prolif 384
CC(C)(C)NS(=O)(=O)c1cccc(S(=O)(=O)c2cccc(S(=O)(=O)NC(C)(C)C)c2)c1	.	.	.	.	.	.
Cc1ccc(-n2c(SCC(=O)Nc3nccs3)nc3c(c2=O)SCC3)cc1	.	/	27	.	.	.
Fc1cccc(-c2cc3nc4c(c(N5CCOCC5)n3n2)CCCC4)c1	.	.	.	100	.	.
c1ccc(-c2ccc(-c3nc(-c4ccccn4)no3)cc2)cc1	34	/	42	.	.	.
COc1ccccc1-c1cc(C(F)(F)F)nc(S(=O)(=O)CCCC(=O)N2CCOCC2)n1	0.3	62	3.2	.	.	.
CCCCCC(=O)N(O)C1CC(=O)N(c2ccccc2)C1=O (configuration not stated)	35.0	.	.	.	.	.
COc1ccc(CCn2c(SCC(=O)Nc3cc(C)on3)nc3ccccc3c2=O)cc1OC	33	.	.	.	.	.
CCCCCn1c(=N)n(CC(O)COc2ccccc2OC)c2ccccc21 (configuration not stated)	/	.	/	.	.	/
CCn1c(SCC(=O)Nc2cc3oc4ccccc4c3cc2OC)nnc1-c1cccs1	2.3	.	.	.	.	.
CC1CC(C)CN(c2cc(=O)n(Cc3ccc(F)cc3)c(=O)[nH]2)C1 (configuration not stated)	.	/	.	/	.	.
COc1ccc2nc(NCCO)[nH]c2c1	.	.	.	.	.	.
CCSc1nc(C)cc(Oc2ccc(=O)n(C)n2)n1	.	.	.	.	.	.
Cc1cc(C)c(C)c(S(=O)(=O)N2CCN(C(=O)c3cc(=O)[nH]c4ccccc34)CC2)c1C	12	/	.	/	.	.
CC(=O)c1sc(NC(=O)C2(F)C(F)(F)C(F)(F)C(F)(F)C(F)(F)C2(F)F)nc1C	12	90	.	100	.	.
Nc1ccc(S(=O)(=O)c2ccc(Cl)cc2)cc1	.	/	.	/	.	.
CCCn1c(SCC(=O)NC2CCCCC2C)n[nH]c1=O (configuration not stated)	.	/	.	/	.	.
Cc1ccc(OCCCC(=O)Nc2ccc(Br)cc2)cc1	/	/	/	/	.	/
COc1ccc2c(c1)c(=O)oc1cc3occ(C(C)(C)C)c3cc12	12.8	/	.	/	.	.
COc1ccc(N2C(=O)NC3CC2(C)Oc2ccc(Br)cc23)cc1OC (configuration not stated)	38	.	.	.	.	.
CCc1ccc(NC(=O)CSc2nc3ccccc3c(=O)n2CCCC(=O)N2CCCC2)cc1	30	/	.	/	.	.
COc1ccc(-n2c(N)c(C(=O)NCC3CCCO3)c3nc4ccccc4nc32)c(OC)c1 (configuration not stated)	40	.	.	.	.	.
CCc1nc(N2CCCCC2)c2oc3ccccc3c2n1	.	.	.	100.0	.	.
COCCN(Cc1cc2ccc(C)cc2n2nnnc12)Cc1nnnn1C(C)(C)C	.	/	.	/	/	.
O=C(CN1CCC(n2nnc3cc(F)ccc32)CC1)NC1CC1	.	.	.	.	.	.
CCC(CC)C1C(C#N)=C(N)Oc2n[nH]c(C)c21 (configuration not stated)	13.3	/	.	.	.	.
SMILES	H69AR growth 86K	Jurkat viability	Lung fibro prol	Ecoli tolC	Ecoli WT expand	HUVEC prolif 384
CCCCC(NC(C)=O)c1nc2ccccc2n1CCCC (configuration not stated)	.	/	.	.	.	.
CC(=O)n1cc(/C=N/NC(=O)c2sc(C)nc2C)c2ccccc21	22.0	/	.	/	.	.
CCCCn1c(SCc2ccc(Cl)cc2)nc2c1c(=O)[nH]c(=O)n2C	27	.	.	.	.	.
CCn1c(Sc2ccc(N)cc2Cl)nc2ccccc21	34.1	.	.	.	.	.
COc1ccc2oc(=O)c(-c3nnc(NCc4ccco4)s3)cc2c1	2.6	.	.	.	.	19.9
CCCCN1c2cc(C)c(O)cc2C(C(=O)OCC)C1C (configuration not stated)	.	.	.	.	.	.
Cc1c(CCOC(=O)C2C3CC4CC(C3)CC2C4)sc[n+]1CC(=O)c1ccc(Br)cc1 (configuration not stated)	0.9	/	.	/	.	2.6
CCOc1ccc(-c2nc(C#N)c(NCc3ccc4c(c3)OCO4)o2)cc1	.	.	.	.	.	.
O=S(=O)(Nc1nc2ccccc2nc1NCc1ccco1)c1cccs1	.	.	.	81.5	.	.
CCCOc1ccc(Br)cc1/C=N/O	.	/	.	/	.	.
COCCOc1cc(Nc2nnc(C(F)(F)F)s2)c(Cl)cc1Cl	13	/	.	/	.	.
O=C(Nc1ccc2oc(Cc3ccc(Cl)cc3)nc2c1)c1cccnc1	35.6	34.3	.	69.1	.	.
CN(C)c1ccc2c(O)cc(=O)n(C)c2c1	22	/	.	.	.	.
COCCCn1c(SCC(=O)Nc2ccc(NC(=O)c3ccco3)c(OC)c2)nc2ccccc2c1=O	32	/	.	/	/	.
Cc1ccc2c(c1)c1cccc3c1n2CCN3CCC(N)=O	.	.	.	.	.	21.2
Cn1c(C(C#N)C(=O)c2ccco2)nc2ccccc21 (configuration not stated)	33	.	.	.	.	.
CCOC(=O)c1[nH]c(C)c(C(=O)NC)c1C	.	.	.	.	.	.
CCOC(=O)C(C)(C)C(=O)C(C)(C)C(O)c1ccccn1 (configuration not stated)	.	.	.	.	.	.
CCC(=O)Nc1c(C#N)c2nc3ccccc3nc2n1C1CCCCC1	.	/	.	.	.	.
CCN(CC)CCCN(Cc1cc2cc3c(cc2[nH]c1=O)OCCO3)C(=O)Nc1ccc(F)cc1	.	.	.	.	.	.
CCOc1ccc(S(=O)(=O)N2c3ccccc3CC2C)cc1 (configuration not stated)	25	/	.	/	.	.
CC1CN(c2ccccc2)C(=O)CS1 (configuration not stated)	.	.	.	.	.	.
CCC(C)NC(=O)Cn1cnc2sc(C)cc2c1=O (configuration not stated)	/	.	/	.	.	/
Cc1nc(NC2=NCN(CCc3ccccc3)CN2)nc2ccccc12	.	.	.	.	/	.
Cn1ncc2c1ncn1c(-c3ccccc3Cl)nnc21	.	.	.	.	/	.
SMILES	H69AR growth 86K	Jurkat viability	Lung fibro prol	Ecoli tolC	Ecoli WT expand	HUVEC prolif 384
Cc1ccccc1C(=O)c1cccn1CC(=O)NCCN1CCN(c2cccc(C)c2C)CC1	5.2	/	.	/	.	6.1
Cc1nc2ccccn2c(=O)c1CCN1CCC(C(=O)c2ccc(F)cc2)CC1	.	/	.	.	/	.
CC(C)c1nnc(NC(=O)CCC(=O)NCc2cccs2)s1	.	/	.	/	.	.
CC(=O)NC(Cc1c[nH]c2ccccc12)C(=O)OCC(=O)Nc1ccc2c(c1)OCO2 (configuration not stated)	13	.	.	.	.	.
CCOC(=O)c1[nH]c(C)c(C(=O)Nc2ccc(Cl)cc2)c1C	.	.	.	.	.	.
c1ccc(-c2nc(-c3ccccn3)no2)cc1	.	/	.	/	/	.

Screening data as filed in PubChem BioAssay.
